A selection: hits, their analogues and other compounds. The true share with any hit is near 3.1%.
UBC13 polyUb = blocks human UBC13 polyubiquitin chain formation; P61088; TR-FRET; inhibition, % at 20 µM; 0.47% of 330,000 active; in the data active = inhibition above about 45%, passing the limit was not always enough
Target sequence (P61088 whole entry, looked up): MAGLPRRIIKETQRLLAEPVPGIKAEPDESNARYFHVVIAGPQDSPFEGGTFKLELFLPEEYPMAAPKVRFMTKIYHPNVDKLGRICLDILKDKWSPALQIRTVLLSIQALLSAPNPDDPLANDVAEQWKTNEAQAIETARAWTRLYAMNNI
PREPL inh = human PREPL enzyme inhibition; 0.68% of 320,000 active; AID 2751; inhibition, % at 5.96 µM; recombinant PREPL, fluorescence polarization activity-based probe; Q4J6C6; in the data active = inhibition above about 43%;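 also: 0% = enzyme with DMSO and 100% = wells lacking enzyme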
MEKK3 PB1 HTS = raises or lowers MEK5 binding to the human MEKK3 PB1 domain | AID 1529 | bead-based flow cytometry, Alexa488-MEK5 binding to MEKK3; actives lie on both sides; 0 = blocked by unlabeled MEK5, 100 = vehicle | 1.4% of 290,000 active | binding response (% of control), % at 10 µM;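 active = binding response more than 3 SD above or below the average of its plate-row segment, actives on both sides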;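 also: Alexa488 bead fluorescence after subtracting the streptavidin-only scavenger bead signal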
MEKK2wt PB1 HTS = raises or lowers MEK5 binding to wildtype human MEKK2 PB1 domain | Q9Y2U5 | bead flow cytometry, Alexa488-MEK5 binding to MEKK2 WT; actives lie on both sides | binding response (% of control), % at 10 µM | 1.1% of 290,000 active; in the data active = binding response below about 67% or above about 130%
MEKK2 mut-MEK5 = signal of MEK5 binding to mutant human MEKK2 PB1 domain; bead flow cytometry, Alexa488-MEK5 binding to MEKK2 mutant; percent response, % at 10 µM; 0.35% of 290,000 active; in the data active = percent response above about 24%, passing the limit was not always enough
Apaf1 inhib = human Apaf-1 inhibition; O14727; 0.71% of 330,000 active; inhibition, % at 20 µM; reconstituted apoptosome caspase-3 activity, DEVD-Rh110 fluorescence; active = inhibition of at least 40% at 20 µM;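 also: plate controls were DMSO wells for no effect and DEVD-CHO caspase inhibitor wells for full effect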
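System: Apoptosome proteins | Medium: Hepes pH 7.5 with detergent and BSA | Also added: Cytochrome c trigger plus (Z-DEVD)2-Rh110 caspase-3 substrate | Incubation: 30 min compound preincubation, 50 min activation, room temperature | Detection: Rhodamine 110 fluorescence at Ex 480/Em 540 nm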
MEKK2wt confirm = raises or lowers MEK5 binding to wildtype human MEKK2, retest; 2.4% of 5,900 active; binding response (% of control), % at 10 µM; bead flow cytometry, Alexa488-MEK5 binding to MEKK2 WT; actives lie on both sides; shares compounds with MEKK3 PB1 HTS; in the data active = binding response below about 16% or above about 210%; inactive = in between
MEKK2mut-MEK5 = signal of MEK5 binding to mutant human MEKK2, retest | 2% of 5,900 active | AID 1893 | shares compounds with MEKK3 PB1 HTS | percent response, % at 10 µM | bead flow cytometry, Alexa488-MEK5 binding to MEKK2 mutant; in the data active = percent response mostly above about 71%, no sharp cut-off; inactive = mostly below about 38%;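 also: higher means compound restores mutant binding toward wildtype level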
MEKK3-MEK5 inh = MEKK3-MEK5 PB1 inhibition, single concentration confirmation. binding response (% of control), % at 10 µM. 1.8% of 5,900 active. shares compounds with MEKK3 PB1 HTS. bead flow cytometry, Alexa488-MEK5 binding to MEKK3; hits give low values;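 active = binding response below 72% of control, or above a set upper limit, though filed actives all read lower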;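 also: 100% = DMSO only wells and 0% = binding blocked by excess unlabeled MEK5; lower values mean stronger disruption of MEK5 binding to MEKK3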
* marks the source's active call; other numbers are inactive results; i = inactive; x = no result shown; + = active, no number; [ ] = another dose, or the depositor's remark.

SMILES	UBC13 polyUb	PREPL inh	MEKK3 PB1 HTS	MEKK2wt PB1 HTS	MEKK2 mut-MEK5	Apaf1 inhib	MEKK2wt confirm	MEKK2mut-MEK5	MEKK3-MEK5 inh
O=C(Nc1ccc(Cc2ccc(NC(=O)C3CC3)c(O)c2)cc1O)C1CC1	-3	2	127*	119	6	4	113	7	103
Cc1ccccc1NC(=O)NCc1cccnc1	3	8	x	x	x	-5	x	x	x
COC(=O)c1ccc(NS(=O)(=O)c2ccc(S(=O)(=O)N3CCOCC3)cc2)cc1	0	17	x	x	x	-4	x	x	x
COC(=O)C1=C(C)N(Cc2ccccc2)C(=NCC2CC2)N[C@H]1c1ccccc1	30	30	x	x	x	38	x	x	x
Cc1ccccc1C(=O)N(Cc1nc2ccccc2c(=O)[nH]1)C1CCCC1	8	-47	128*	113	0	11	99	0	102
NC(=O)CN1CCCN(S(=O)(=O)c2ccc(Br)cc2)CC1	0	7	2.0*[inhibitor]	3.0*[inhibitor]	-24	5	100	-4	98
CCCN1C(=O)c2cccc3c(N4CCCCC4)ccc(c23)C1=O	x	0	87	60*[inhibitor]	-4	x	97	0	102
CC(C)NC(=O)c1ccc(NC(=O)CC2SC(N3CCCC3)=NC2=O)cc1 (centres undefined)	7	2	x	x	x	-6	x	x	x
COc1cc(CNc2cccc3[nH]c(C(F)(F)F)nc23)cc(OC)c1	1	13	109	149*	24*	14	100	0	106
CN(C)CCCN(C(=O)c1ccc(S(=O)(=O)N(C)Cc2ccccc2)cc1)c1nc2c(F)cccc2s1	40	11	110	196*	40*	7	176	34	108
CCN(CCn1cccn1)C(=O)CCc1nnc(CCCc2ccccc2)o1	0	3	131*	151*	+	-3	101	14	102
CCOc1ccccc1N/C(=N/c1nc(C)cc(C)n1)NC(=O)Nc1ccc(Cl)c(Cl)c1	-17	-2	72*[inhibitor]	94	-1	11	100	-5	102
COc1ccc(C[C@@H]2CN3C(=NC[C@@H]3C)N2C[C@H](C)NC(=O)c2ccc(C)c(Br)c2)cc1	37	18	102	118	13	20	x	x	x
COc1ccc2c(c1)CC/C(=C\C=C\c1ccccc1OC)C2=O	-16	-2	78	61	-3	21	x	x	x
NC(=O)C[n+]1cccc(CNC(=O)c2ccc(OC(F)F)cc2)c1	-2	18	114	112	1	-9	x	x	x
COc1ccccc1N1CCN(C(=O)CSc2ncnc3scc(-c4ccccc4)c23)CC1	6	7	148*	104	0	23	103	5	105
Cc1nc2c(oc3ccc(Cl)cc32)c(=O)[nH]1	-8	-3	49*[inhibitor]	50	-29	-2	97	-1	102
COc1ccc(C2=C(C)C(N3CCN(C(=O)c4ccco4)CC3)=NS2(=O)=O)cc1	8	2	100	100	2	-3	x	x	x
O=C1c2ccccc2C(=O)N1CCN1CCOCC1	-4	2	99	101	1	-3	x	x	x
O=C(/C=C/c1ccc(Cl)cc1)Nn1c(-c2cccs2)nc2ccccc2c1=O	-14	-27	131*	105	0	4	103	4	105
CC1Cc2cc(S(=O)(=O)N3CCC(C(=O)N(C)Cc4ccccc4)CC3)ccc2N1C(=O)C1CC1 (centres undefined)	6	11	101	105	2	13	x	x	x
CCn1c(N2CCN(C(=O)C34CC5CC(CC(C5)C3)C4)CC2)nc2ccccc21	11	5	0.0*[inhibitor]	0.0*[inhibitor]	-15	20	99	-3	98
COc1cc(C(=S)N2CCOCC2)cc(OC)c1OC(=O)c1cccc(C)c1	10	2	107	104	25*	-29	98	0	105
CC(Oc1cc2oc(=O)c3c(c2cc1Cl)CCCC3)C(=O)NCCN1CCOCC1 (centres undefined)	0	17	97	96	-5	8	x	x	x
COc1ccc(OCCCC(=O)Nc2cc(Cl)ccc2-n2cncn2)cc1	3	-11	x	x	x	-6	x	x	x
SMILES	UBC13 polyUb	PREPL inh	MEKK3 PB1 HTS	MEKK2wt PB1 HTS	MEKK2 mut-MEK5	Apaf1 inhib	MEKK2wt confirm	MEKK2mut-MEK5	MEKK3-MEK5 inh
CN(C)c1ccc(/C=C2/C=C(c3ccc4c(c3)CCCC4)OC2=O)cc1	-205	13	73*[inhibitor]	68	-8	-6	81	-1	83
O=C(CCCn1c(SCC(=O)NCC2CCCO2)nc2ccccc2c1=O)NCC1CCCO1 (centres undefined)	-1	3	97	99	1	-9	x	x	x
CCN(CC)c1ccc(N=Cc2ccc(N(CC)CC)cc2O)cc1	-28	21	97	98	0	28	x	x	x
CC(=O)c1c[nH]c(C(=O)NCc2cccc(C(F)(F)F)c2)c1	2	3	108	105	6	8	x	x	x
Cc1cnnn1-c1ccc(C(=O)CCl)cc1	29	-2	102	148*	14	7	152	24	104
COc1ccccc1CCNC(=O)CSc1ccc(-c2cccs2)nn1	-16	-13	61*[inhibitor]	99	8	-4	100	-1	105
CCNc1nc(-c2ccc(OC(F)F)cc2)c(C)s1	0	-4	66	60	-33	4	x	x	x
Cc1ccc(-c2cn3nc(C)c(C)nc3n2)cc1	16	4	x	x	x	11	x	x	x
CCOC(=O)c1c(C)[nH]c(O)c1C=Nc1ccc(C(F)(F)F)cc1	-12	5	132*	119	6	11	98	-1	100
COc1ccccc1-n1cnnc1SC(C)C(=O)Nc1ccc(NC(C)=O)cc1 (centres undefined)	0	1	96	56*[inhibitor]	-5	-11	95	-5	97
O=C1CC(c2ccsc2)Sc2ccccc2N1 (centres undefined)	-2	-8	58	69	-24	5	x	x	x
CCN(C(=O)CSc1nnc(-c2cccs2)n1N)c1c(N)n(Cc2ccccc2)c(=O)[nH]c1=O	14	11	x	x	x	10	x	x	x
COc1ccc(-c2sc(Nc3ccccc3)n[n+]2-c2ccc(F)cc2)c(C)c1C	42	24	110	141*	37*	37	120	10	99
O=C(N=C1SC2CS(=O)(=O)CC2N1c1ccccc1)C1CCCCC1 (centres undefined)	-3	9	103	96	-9	6	x	x	x
Cc1nn(C)c(Nc2ccc(Br)cc2)c1Br	7	-6	101	x	271*	3	99	-3	98

Source: PubChem
